Results taken from ChEMBL document CHEMBL1629545, “A morpholino oligomer targeting highly conserved internal ribosome entry site sequence is able to inhibit multiple species of picornavirus” (Antimicrob Agents Chemother, 2008).

How the values were obtained:
Type in all cases: cell-based
HeLa = assay: Cytotoxicity against human HeLa cells at 1 to 10 uM after 24 hrs by MTS assay
Summary of the method: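 HeLa cells at ~80% confluence, uninfected, exposed to 1–100 μM PPMO or water (mock) in serum-free DMEM-F-12 (1:1) for 24 h. MTS reagent was added for 4 h and absorbance read at 492 nm. Viability was expressed as percent of water-treated cells (set to 100%), averaged over 12 wells.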

Vero = assay: Cytotoxicity against African green monkey Vero cells at 10 uM after 24 hrs by MTS assay; conditions: chlorocebus sabaeus
SK-N-MC = assay: Cytotoxicity against human SK-N-MC cell at 10 uM after 24 hrs by MTS assay

Measured: Activity

Cc1cn([C@H]2CN(P(=O)(OC[C@@H]3CN(P(=O)(OC[C@@H]4CN(P(=O)(OC[C@@H]5CN(P(=O)(OC[C@@H]6CN(P(=O)(OC[C@@H]7CNC[C@H](n8cnc9c(=O)[nH]c(N)nc98)O7)N(C)C)C[C@H](n7ccc(N)nc7=O)O6)N(C)C)C[C@H](n6cnc7c(N)ncnc76)O5)N(C)C)C[C@H](n5cnc6c(N)ncnc65)O4)N(C)C)C[C@H](n4ccc(N)nc4=O)O3)N(C)C)C[C@@H](COP(=O)(N(C)C)N3C[C@@H](COP(=O)(N(C)C)N4C[C@@H](COP(=O)(N(C)C)N5C[C@@H](COP(=O)(N(C)C)N6C[C@@H](COP(=O)(N(C)C)N7C[C@@H](COP(=O)(N(C)C)N8C[C@@H](COP(=O)(N(C)C)N9C[C@@H](COP(=O)(N(C)C)N%10C[C@@H](COP(=O)(N(C)C)N%11C[C@@H](COP(=O)(N(C)C)N%12C[C@@H](COP(=O)(N(C)C)N%13C[C@@H](COP(=O)(N(C)C)N%14C[C@@H](COP(=O)(N(C)C)N%15C[C@@H](COP(=O)(N(C)C)N%16C[C@@H](COP(=O)(N(C)C)N%17C[C@@H](COP(=O)(N(C)C)N%18CCN(C(=O)[C@H](CS)NC(=O)[C@H](Cc%19ccccc%19)NC(=O)[C@H](Cc%19ccccc%19)NC(=O)[C@H](CCCNC(=N)N)NC(=O)[C@H](CCCNC(=N)N)NC(=O)[C@H](CCCNC(=N)N)NC(=O)[C@H](CCCNC(=N)N)NC(=O)[C@H](CCCNC(=N)N)NC(=O)[C@H](CCCNC(=N)N)NC(=O)[C@H](CCCNC(=N)N)NC(=O)[C@H](CCCNC(=N)N)NC(=O)[C@@H](N)CCCNC(=N)N)CC%18)O[C@@H](n%18cnc%19c(=O)[nH]c(N)nc%19%18)C%17)O[C@@H](n%17cc(C)c(=O)[nH]c%17=O)C%16)O[C@@H](n%16ccc(N)nc%16=O)C%15)O[C@@H](n%15cc(C)c(=O)[nH]c%15=O)C%14)O[C@@H](n%14cnc%15c(=O)[nH]c(N)nc%15%14)C%13)O[C@@H](n%13cc(C)c(=O)[nH]c%13=O)C%12)O[C@@H](n%12cc(C)c(=O)[nH]c%12=O)C%11)O[C@@H](n%11cc(C)c(=O)[nH]c%11=O)C%10)O[C@@H](n%10ccc(N)nc%10=O)C9)O[C@@H](n9cnc%10c(=O)[nH]c(N)nc%109)C8)O[C@@H](n8cc(C)c(=O)[nH]c8=O)C7)O[C@@H](n7cc(C)c(=O)[nH]c7=O)C6)O[C@@H](n6cc(C)c(=O)[nH]c6=O)C5)O[C@@H](n5cc(C)c(=O)[nH]c5=O)C4)O[C@@H](n4ccc(N)nc4=O)C3)O2)c(=O)[nH]c1=O (some centres undefined)
Non-toxic: all assays above

Cc1cn([C@H]2CNC[C@@H](COP(=O)(N(C)C)N3C[C@@H](COP(=O)(N(C)C)N4C[C@@H](COP(=O)(N(C)C)N5C[C@@H](COP(=O)(N(C)C)N6C[C@@H](COP(=O)(N(C)C)N7C[C@@H](COP(=O)(N(C)C)N8C[C@@H](COP(=O)(N(C)C)N9C[C@@H](COP(=O)(N(C)C)N%10C[C@@H](COP(=O)(N(C)C)N%11C[C@@H](COP(=O)(N(C)C)N%12C[C@@H](COP(=O)(N(C)C)N%13C[C@@H](COP(=O)(N(C)C)N%14C[C@@H](COP(=O)(N(C)C)N%15C[C@@H](COP(=O)(N(C)C)N%16C[C@@H](COP(=O)(N(C)C)N%17C[C@@H](COP(=O)(N(C)C)N%18C[C@@H](COP(=O)(N(C)C)N%19C[C@@H](COP(=O)(N(C)C)N%20C[C@@H](COP(=O)(N(C)C)N%21C[C@@H](COP(=O)(N(C)C)N%22C[C@@H](COP(=O)(N(C)C)N%23CCN(C(=O)[C@H](CS)NC(=O)[C@H](Cc%24ccccc%24)NC(=O)[C@H](Cc%24ccccc%24)NC(=O)[C@H](CCCNC(=N)N)NC(=O)[C@H](CCCNC(=N)N)NC(=O)[C@H](CCCNC(=N)N)NC(=O)[C@H](CCCNC(=N)N)NC(=O)[C@H](CCCNC(=N)N)NC(=O)[C@H](CCCNC(=N)N)NC(=O)[C@H](CCCNC(=N)N)NC(=O)[C@H](CCCNC(=N)N)NC(=O)[C@@H](N)CCCNC(=N)N)CC%23)O[C@@H](n%23cnc%24c(=O)[nH]c(N)nc%24%23)C%22)O[C@@H](n%22cnc%23c(=O)[nH]c(N)nc%23%22)C%21)O[C@@H](n%21ccc(N)nc%21=O)C%20)O[C@@H](n%20cnc%21c(=O)[nH]c(N)nc%21%20)C%19)O[C@@H](n%19cc(C)c(=O)[nH]c%19=O)C%18)O[C@@H](n%18ccc(N)nc%18=O)C%17)O[C@@H](n%17cc(C)c(=O)[nH]c%17=O)C%16)O[C@@H](n%16cc(C)c(=O)[nH]c%16=O)C%15)O[C@@H](n%15ccc(N)nc%15=O)C%14)O[C@@H](n%14ccc(N)nc%14=O)C%13)O[C@@H](n%13cnc%14c(N)ncnc%14%13)C%12)O[C@@H](n%12cc(C)c(=O)[nH]c%12=O)C%11)O[C@@H](n%11cnc%12c(=O)[nH]c(N)nc%12%11)C%10)O[C@@H](n%10cnc%11c(N)ncnc%11%10)C9)O[C@@H](n9cc(C)c(=O)[nH]c9=O)C8)O[C@@H](n8ccc(N)nc8=O)C7)O[C@@H](n7cnc8c(N)ncnc87)C6)O[C@@H](n6ccc(N)nc6=O)C5)O[C@@H](n5cnc6c(N)ncnc65)C4)O[C@@H](n4cnc5c(=O)[nH]c(N)nc54)C3)O2)c(=O)[nH]c1=O (some centres undefined)
Non-toxic: all assays above

Cc1cn([C@H]2CN(P(=O)(OC[C@@H]3CN(P(=O)(OC[C@@H]4CN(P(=O)(OC[C@@H]5CN(P(=O)(OC[C@@H]6CN(P(=O)(OC[C@@H]7CN(P(=O)(OC[C@@H]8CN(P(=O)(OC[C@@H]9CNC[C@H](n%10cnc%11c(=O)[nH]c(N)nc%11%10)O9)N(C)C)C[C@H](n9cnc%10c(N)ncnc%109)O8)N(C)C)C[C@H](n8cnc9c(=O)[nH]c(N)nc98)O7)N(C)C)C[C@H](n7cnc8c(N)ncnc87)O6)N(C)C)C[C@H](n6ccc(N)nc6=O)O5)N(C)C)C[C@H](n5ccc(N)nc5=O)O4)N(C)C)C[C@H](n4cnc5c(N)ncnc54)O3)N(C)C)C[C@@H](COP(=O)(N(C)C)N3C[C@@H](COP(=O)(N(C)C)N4C[C@@H](COP(=O)(N(C)C)N5C[C@@H](COP(=O)(N(C)C)N6C[C@@H](COP(=O)(N(C)C)N7C[C@@H](COP(=O)(N(C)C)N8C[C@@H](COP(=O)(N(C)C)N9C[C@@H](COP(=O)(N(C)C)N%10C[C@@H](COP(=O)(N(C)C)N%11C[C@@H](COP(=O)(N(C)C)N%12C[C@@H](COP(=O)(N(C)C)N%13C[C@@H](COP(=O)(N(C)C)N%14C[C@@H](COP(=O)(N(C)C)N%15C[C@@H](COP(=O)(N(C)C)N%16CCN(C(=O)[C@H](CS)NC(=O)[C@H](Cc%17ccccc%17)NC(=O)[C@H](Cc%17ccccc%17)NC(=O)[C@H](CCCNC(=N)N)NC(=O)[C@H](CCCNC(=N)N)NC(=O)[C@H](CCCNC(=N)N)NC(=O)[C@H](CCCNC(=N)N)NC(=O)[C@H](CCCNC(=N)N)NC(=O)[C@H](CCCNC(=N)N)NC(=O)[C@H](CCCNC(=N)N)NC(=O)[C@H](CCCNC(=N)N)NC(=O)[C@@H](N)CCCNC(=N)N)CC%16)O[C@@H](n%16ccc(N)nc%16=O)C%15)O[C@@H](n%15cnc%16c(N)ncnc%16%15)C%14)O[C@@H](n%14cnc%15c(N)ncnc%15%14)C%13)O[C@@H](n%13cnc%14c(N)ncnc%14%13)C%12)O[C@@H](n%12cnc%13c(=O)[nH]c(N)nc%13%12)C%11)O[C@@H](n%11cnc%12c(=O)[nH]c(N)nc%12%11)C%10)O[C@@H](n%10cc(C)c(=O)[nH]c%10=O)C9)O[C@@H](n9cnc%10c(N)ncnc%109)C8)O[C@@H](n8ccc(N)nc8=O)C7)O[C@@H](n7cnc8c(N)ncnc87)C6)O[C@@H](n6cc(C)c(=O)[nH]c6=O)C5)O[C@@H](n5cnc6c(N)ncnc65)C4)O[C@@H](n4cnc5c(=O)[nH]c(N)nc54)C3)O2)c(=O)[nH]c1=O (some centres undefined)
Non-toxic: all assays above
